Bioassay records (PubChem BioAssay)
SKKanGAS inh – inhibitors of SKKanGAS S. pyogenes growth in kanamycin (SK-promoter or general growth effect) | BacTiter-Glo, 6 h | inhibition, % at 7.5 µM | 1.3% of 300,000 active;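 active = mean replicate score, as percent of positive control median, at least 50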;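 also: strain carries kanamycin resistance gene driven by streptokinase promoter and grows in 40 µg/ml kanamycin; loss of luminescence reflects streptokinase promoter inhibition or plain growth inhibition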
Mdm2-MdmX inh – human Mdm2/MdmX binding inhibition; O15151+Q00987; SaOS-2 split-luciferase Mdm2/MdmX complementation, luminescence; inhibition, % at 8 µM; 3% of 330,000 active;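 active = inhibition of at least 50% at 8 µM in the primary screen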
Beta cell apopt – blocks beta cell apoptosis; AID 435005; protection from apoptosis, % (concentration not given with the values); 0.8% of 300,000 active; INS-1E cytokine-induced death, ATP luminescence, 48 h; percent of positive-control rescue, neutral wells zero;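 active = Every replicate reaches about 75%, or at least half do and their mean reaches it too, limit read from the data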;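 also: higher means more ATP so stronger rescue from cytokine killing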
CHOP UPR activ – apoptotic UPR (CHOP) activation; CHO-CHOP luciferase reporter, luminescence; percent of tunicamycin response over DMSO baseline; activation, % at 10 µM; AID 449763; 0.34% of 330,000 active;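 active = at 10 µM dose, activation of 40% or more, normalized to positive control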
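assay system = CHO CHOP reporter cells | amount = 500 CHO-CHOP cells per well | buffer or medium = F12 with 10% FBS | incubation = 16-18 h cell attachment, then 6 h compound exposure, 37 °C | detection = luminescence read with Steady-Glo | read-out = percent activation relative to tunicamycin control | controls = tunicamycin high control, DMSO low control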
UPR XBP1 act – activators of adaptive arm of unfolded protein response (XBP1); CHO-XBP1 luciferase reporter, IRE1-XBP1 UPR activation, luminescence; percent of tunicamycin response, DMSO as zero; activation, % at 20 µM; 0.33% of 330,000 active; AID 463104;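 active = versus positive control, 20 µM dose yields 30% or more activation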
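Material – CHO cell line with stable XBP1 luciferase reporter · Buffer or medium – F12 plus 10% FBS · Compound – single point, 20 µM final compound, 1% DMSO · Schedule – 16-18 h cell attachment at 37 °C, then 6 h compound exposure · Signal – Steady-Glo luminescence read · Benchmarks – high control tunicamycin 10 µg/mL final, low control DMSO vehicle only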
CSC inhib – cancer stem cell inhibition; AID 2717; inhibition, % at 7.5 µM; cancer stem cell-like cells viability, luminescence; 1.1% of 300,000 active; in the data active = inhibition above about 75%; tested in HMLE shEcad cells
Each line names hits and unclear results; the compound was inactive in the other large screens. Compounds with a hit are over-represented: about 4.8% of the library has one in this group of screens.

CN(C)C(=O)CSc1ccc(S(=O)(=O)N2CCOCC2)cn1	none (no result: SKKanGAS inh)
O=C(NC(=S)NNC(=O)c1ccccc1O)c1ccccc1	SKKanGAS inh 93 (no result: Beta cell apopt)
CCOC(=O)c1cnc2ccc(OCC)cc2c1NCc1ccccc1OC	CSC inhib 76
Cn1c(=O)c(C(=O)NNC(=O)c2ccccc2F)c(O)c2ccccc21	SKKanGAS inh 61 (no result: CSC inhib)
CCOC(=O)c1ccccc1NC(=O)Cc1ccc(S(=O)(=O)N2CCCC2)s1	none (no result: SKKanGAS inh)
COc1ccccc1CN1CN(S(=O)(=O)c2ccccc2)c2nc3ccccc3nc21	SKKanGAS inh 50.3
O=C(CSc1ccc(F)cc1)Nc1cccc(S(=O)(=O)N2CCOCC2)c1	none (no result: SKKanGAS inh)
COc1ccc(CCNc2nc(C)nc3c2oc2ccccc23)cc1OC	none
O=C(COc1cccc(Cl)c1)NNC(=S)Nc1ccccc1	none
O=C(COc1ccccc1)NNC(=S)NC(=O)c1ccc(Cl)cc1Cl	SKKanGAS inh 77
CC(C)Cc1csc(NC(=O)c2ccccc2Cl)c1C(=O)O	none
CS(=O)(=O)NCc1ccccc1Br	none (no result: SKKanGAS inh)
CCOc1ccc(-n2c(C)c(C(=O)O)c3cc(OC)ccc32)cc1	none (no result: Beta cell apopt)
Cc1cccc(NC(=O)c2nc[nH]c2C(=O)N[C@@H](Cc2ccccc2)C(=O)OCc2ccccc2)c1	SKKanGAS inh 63.5
CC(C)=CCC/C(C)=C/CNC(=O)C[C@H]1C[C@H](C(=O)N2CCCCC2)[C@@]2(CCc3ccccc3)c3[nH]c4cc(CCC(=O)N(C)C)ccc4c3CCN2C1=O	none (no result: SKKanGAS inh, Beta cell apopt, CSC inhib)
COC(=O)c1cccc(NS(=O)(=O)c2cccs2)c1C	none (no result: Mdm2-MdmX inh, CHOP UPR activ, UPR XBP1 act)
CCCOc1ccc(C(=O)NC2CCSc3ccccc32)cc1 (stereo not given)	none
CCN(Cc1ccccc1)C(=O)c1[nH]c2ccc(OC)cc2c1C	none (no result: Beta cell apopt, CSC inhib)
CCC(C)n1ncn(-c2ccc(N3CCN(c4ccc(O)cc4)CC3)cc2)c1=O (stereo not given)	CSC inhib 104
COc1cccc(CNC(=O)c2ccccc2NC(=O)C2=C(C)OCCS2)c1OC	none
N#C/C(=C(/O)c1ccc([N+](=O)[O-])o1)c1nc2ccccc2[nH]1	SKKanGAS inh 72
CCn1cc(/C=C(\NC(=O)c2ccccc2)C(=O)NCCCN2CCOCC2)c2ccccc21	none
Cc1cc(-c2ccc(C)c(S(=O)(=O)Nc3cc(C)on3)c2)on1	none
O=C(Cc1ccc([N+](=O)[O-])cc1)Nc1nnc(C2CC2)s1	none
Cc1ccc(N2C(=O)N3[C@H](c4ccc(F)cc4)[C@@H]4C(=O)N(C5CCCCC5)C(=O)[C@@H]4[C@]3(C)C2=O)cc1	none
O=C(c1ccsc1)N1CCCC(Nc2cccc(F)c2)C1 (stereo not given)	none
CCC(C)NC(=O)c1nc2c(nnn2Cc2ccccc2Cl)c(=O)[nH]1 (stereo not given)	none
O=C(Cc1ccc([N+](=O)[O-])cc1)Nc1cccnc1	Beta cell apopt 80.9
COc1ccc(C(CNC(=O)c2ccc(NS(=O)(=O)c3cccc([N+](=O)[O-])c3)cc2)N2CCOCC2)cc1 (stereo not given)	none
Cc1csc2c(N3CCN(C(=O)c4ccc(C(C)(C)C)cc4)CC3)ncnc12	Beta cell apopt 116
O=C(NCc1cccnc1)c1ccc(-c2cc3ccccc3oc2=O)cc1	Beta cell apopt 101.2
Cc1cc(C)n(-c2nc(NCCO)c3c4c(sc3n2)CCCC4)n1	Beta cell apopt 80
Cc1cccc(C(=O)NNC(=S)NC(=O)c2ccccc2)c1	SKKanGAS inh 96
O=S(=O)(NCC1CCCO1)c1ccc(-c2ccc(S(=O)(=O)NCC3CCCO3)cc2)cc1 (stereo not given)	Beta cell apopt 96.3
CCOc1ccc(Nc2nc(N3CCCCC3)nc(N3CCCCC3)n2)cc1	SKKanGAS inh 62.5
COc1ccc(C(=O)NNC(=S)NC(=O)c2cccs2)cc1	SKKanGAS inh 89 (no result: CSC inhib)
O=C1C(Cl)=C(Nc2ccc3cn[nH]c3c2)C(=O)c2ccccc21	SKKanGAS inh 73.2, Beta cell apopt 110.3, CSC inhib 108.6 (no result: Mdm2-MdmX inh, CHOP UPR activ, UPR XBP1 act)
COC(=O)c1c(NC(=O)Cc2cccs2)sc2c1CCC(C)C2 (stereo not given)	CSC inhib 80
O=C(Nc1nc(-c2ccc3c(c2)OCCO3)cs1)c1ccco1	SKKanGAS inh 56
O=C(N/N=C/c1coc2ccc(Cl)cc2c1=O)c1ccc(O)cc1	none
Cc1cccc(C(=O)Nc2cccc(C(=O)Nc3cc(C)ccn3)c2)c1	none
